# Assay outcomes: PubChem BioAssay, several laboratories
# E coli WT exp – blocks growth of wild type E. coli BW25113 | OD600 absorbance | growth inhibition, % at 100 µM | hit rate 0.15% among 98,000;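 active = growth inhibition above about 50% at one test dose, limit read from the data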;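 note: growth measured after 20 h incubation at 37 °C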
# CYP2C9 inhib – inhibitors of human CYP2C9; P11712; CYP2C9 Supersomes, luciferin-H conversion, luminescence; inhibition, % at 5 µM; hit rate 20% among 96,000;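 active = blocking of liver enzyme CYP2C9 beyond about 50% at 5 µM, limit read from the data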
# CYP2C9 act – CYP2C9 (human) activation. AID 1024. hit rate 1.4% among 96,000. activation factor at 5 µM. recombinant CYP2C9, luciferin-H conversion, luminescence; hits give high values; factor 1 = untreated enzyme, 0 = blocked;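 active = activation factor of 2 or more for CYP2C9 at a 5 µM dose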;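 note: 0 = sulfaphenazole-blocked wells and 1 = vehicle-only wells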
# CYP2C19 inh – human CYP2C19 inhibition; inhibition, % at 5 µM; CYP2C19 Supersomes, luciferin-H EGE luminescence, 30 min; hit rate 21% among 96,000; P33261;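 active = CYP2C19 inhibition above a set limit at 5 µM in the primary screen, cut at about 50% in these data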;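 note: plate controls were negative control wells for no effect and 2.5 mM tranylcypromine positive control for full effect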
# Target sequence (P33261 whole entry, looked up): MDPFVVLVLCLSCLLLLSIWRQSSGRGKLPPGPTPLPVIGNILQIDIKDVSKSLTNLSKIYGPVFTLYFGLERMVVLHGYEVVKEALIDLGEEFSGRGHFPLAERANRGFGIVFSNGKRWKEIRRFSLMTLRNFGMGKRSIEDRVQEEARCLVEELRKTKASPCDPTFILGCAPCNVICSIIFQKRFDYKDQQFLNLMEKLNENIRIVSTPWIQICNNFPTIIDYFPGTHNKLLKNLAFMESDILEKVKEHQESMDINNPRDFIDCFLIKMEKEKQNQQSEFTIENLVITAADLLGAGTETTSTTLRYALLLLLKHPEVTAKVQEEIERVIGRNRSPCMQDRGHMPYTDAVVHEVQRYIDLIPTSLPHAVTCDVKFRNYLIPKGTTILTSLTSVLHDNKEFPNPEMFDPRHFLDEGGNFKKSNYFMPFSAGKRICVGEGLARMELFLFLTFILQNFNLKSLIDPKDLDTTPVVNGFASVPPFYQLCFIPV
# CYP2C19 activ – increases human CYP2C19 enzyme activity | recombinant CYP2C19, luciferin-H EGE luminescence; hits give high values; 0 = fully inhibited enzyme, 1 = untreated enzyme | 96,000 tested, under 10 active | activation factor at 5 µM | P33261 | AID 1025;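 active = activation factor of at least 2 at 5 µM in the primary screen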;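 note: 0 = wells with 2.5 mM tranylcypromine and 1 = vehicle-only wells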
# Ecoli tolC – blocks growth of E. coli BW25113 tolC mutant. growth inhibition, % at 10 µM (by protocol). hit rate 2.2% among 65,000. OD615. AID 573;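 active = growth inhibition at or above a cutoff equal to the mean over every tested compound plus 3 SD, cut at about 60% in these data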;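 note: growth measured after 20 h incubation at 37 °C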
#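 Signal: optical density read at 615 nm; Assay system: E. coli ΔtolC::kan strain BW25113; Times: 20 h incubation with compound, 37 °C; Dosing: 10 µM final, single dose.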
# * hit, by the source's call; / = not tested or not shown. These entries were drawn from the full list.
SMILES,E coli WT exp,CYP2C9 inhib,CYP2C9 act,CYP2C19 inh,CYP2C19 activ,Ecoli tolC
C/C(N)=C(/C#N)C(=O)CSc1nc2ccccc2[nH]1,-7,11,0.9,71*,0.3,/
CCCc1nnc2n1N=C(c1ccc(-c3cc(Cl)ccc3Cl)o1)CS2,5,/,/,/,/,-17
CN(C)c1ccnc(N(Cc2ccccc2)Cc2ccccc2)c1C#N,6,95*,0.1,96*,0,/
CCC(C)c1ccc(OCC(=O)Nc2ccc(Cl)cn2)cc1 (stereo unspecified),-7,21,0.8,32,0.7,/
O=C(c1cnc2n(c1=O)CCS2)N(C1CCCCC1)C1CCCCC1,0,11,0.9,1,1,8
O=C1Nc2ccc([N+](=O)[O-])cc2C1(O)N1CCCCC1 (stereo unspecified),5,24,0.8,18,0.8,/
COc1ccc(-c2cc(NCc3ccccn3)n3ncnc3n2)cc1,3,8,0.9,8,0.9,-16
